ChEMBL document CHEMBL1152213, “Design, synthesis and antiviral efficacy of a series of potent chloropyridyl ester-derived SARS-CoV 3CLpro inhibitors” (Bioorg Med Chem Lett, 2008)
Activity calls are given as the source filed them. The rule behind the calls is not given here.

The compounds below were run on SARS-CoV (assay: Antiviral activity against SARS-CoV Urbani in african green monkey Vero E6 cells assessed as cell viability after 48 hrs). Conditions: Severe acute respiratory syndrome-related coronavirus.
Assay type: functional, organism-based
Compound `CC(=O)n1ccc2c(C(=O)Oc3cncc(Cl)c3)cccc21` has an IC50 of 1080 nM.
With `O=C(Oc1cncc(Cl)c1)c1ccc2[nH]ccc2c1` the IC50 was 310 nM.
`CC(=O)n1ccc2cc(C(=O)Oc3cncc(Cl)c3)ccc21` was tested, and the IC50 was 400 nM.
For `O=C(On1nnc2ccccc21)c1ccc2[nH]ccc2c1`, the IC50 was 200 nM.
With `CC(C)(C)OC(=O)N[C@@H]1C(=O)N2[C@@H]1SC(C)(C)[C@@H]2C(=O)Oc1cncc(Cl)c1` the IC50 was > 100000 nM.
With `CC(=O)N1Cc2ccccc2C[C@H]1C(=O)Oc1cncc(Cl)c1` the IC50 was 140 nM.
`O=C(Oc1cncc(Cl)c1)c1ccc2cc[nH]c2c1` was tested, and the IC50 was 230 nM.
Compound `O=C(Oc1cncc(Cl)c1)c1ccc2c(ccn2S(=O)(=O)c2cccc([N+](=O)[O-])c2)c1` has an IC50 of 89 nM.
In the case of `Cc1ccc(S(=O)(=O)n2ccc3cc(C(=O)Oc4cncc(Cl)c4)ccc32)cc1`, the IC50 is reported as 370 nM.
`O=C(Oc1cncc(Cl)c1)c1cccc2cc[nH]c12` gave an IC50 of 80 nM.

The compounds below were run against Replicase polyprotein 1a (Severe acute respiratory syndrome-related coronavirus) (UniProt P0C6U8) (assay: Inhibition of SARS 3Clpro measured by rate of reaction). Conditions: not given.
Method in brief: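 Full-length authentic enzyme at 100 nM in 50 mM HEPES pH 7.5 with 1 mM DTT and 0.01 mg/mL BSA. IC50 taken from reaction rates across increasing inhibitor concentrations.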
`CC(=O)n1ccc2c(C(=O)Oc3cncc(Cl)c3)cccc21` was tested, and the Activity was “inactive”.
In the case of `CC(=O)n1ccc2cc(C(=O)Oc3cncc(Cl)c3)ccc21`, the Activity is reported as “inactive”.
